Measurements: ChEMBL document CHEMBL4038323, “Discovery and Kinetic Profiling of 7-Aryl-1,2,4-triazolo[4,3-a]pyridines: Positive Allosteric Modulators of the Metabotropic Glutamate Receptor 2” (J Med Chem, 2017)

Assays:
[1] = target: T1, Metabotropic glutamate receptor 2 (Homo sapiens, UniProt Q14416); assay: Positive allosteric modulation of human metabotropic glutamate receptor 2 expressed in CHOK1 cell membranes assessed as increase in glutamate-induced [35S]GTPgammaS binding preincubated for 30 mins followed by [35S]GTPgammaS addition measured after 30 mins by Topcount scintillation counting method; assay type: functional
Target sequence in this assay (Q14416 whole entry): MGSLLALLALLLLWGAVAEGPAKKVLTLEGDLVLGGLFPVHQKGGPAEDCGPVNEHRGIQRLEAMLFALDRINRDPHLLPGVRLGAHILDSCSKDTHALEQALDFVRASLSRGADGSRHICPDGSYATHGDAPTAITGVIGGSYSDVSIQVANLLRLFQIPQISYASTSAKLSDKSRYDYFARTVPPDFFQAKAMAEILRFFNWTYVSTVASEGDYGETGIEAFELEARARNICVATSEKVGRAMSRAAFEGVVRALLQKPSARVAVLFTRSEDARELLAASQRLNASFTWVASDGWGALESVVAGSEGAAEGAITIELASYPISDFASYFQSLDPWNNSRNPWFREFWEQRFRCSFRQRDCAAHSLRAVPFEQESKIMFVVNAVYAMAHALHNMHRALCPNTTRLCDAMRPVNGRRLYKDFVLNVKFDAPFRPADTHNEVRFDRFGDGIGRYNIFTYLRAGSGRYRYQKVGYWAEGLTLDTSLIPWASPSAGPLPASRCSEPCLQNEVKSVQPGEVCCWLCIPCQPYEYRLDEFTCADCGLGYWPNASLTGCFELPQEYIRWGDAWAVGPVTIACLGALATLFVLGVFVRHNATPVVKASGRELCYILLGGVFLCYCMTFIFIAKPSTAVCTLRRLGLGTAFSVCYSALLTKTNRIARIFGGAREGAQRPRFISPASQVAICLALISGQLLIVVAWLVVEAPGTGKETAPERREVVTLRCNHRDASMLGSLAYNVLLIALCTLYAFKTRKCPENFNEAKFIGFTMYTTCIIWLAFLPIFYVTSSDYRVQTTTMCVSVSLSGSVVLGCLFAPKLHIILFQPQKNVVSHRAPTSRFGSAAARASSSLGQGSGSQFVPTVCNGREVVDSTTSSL

[2] = target: T1, Metabotropic glutamate receptor 2; assay: Displacement of [3H]JNJ-46281222 from human metabotropic glutamate receptor 2 expressed in CHOK1 cell membranes assessed as association rate constant measured every 30 sec for 120 mins by scintillation proximity assay
Summary of the method: (§1)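 For the SPA competition association, CHO-K1_hmGlu2 membranes (20 µg) were pre-coupled 30 min to WGA SPA beads, then mixed with 6 nM [3H]JNJ-46281222, competitor and 1 mM glutamate. Counts were read every 30 s for 120 min at 28°C.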
Target sequence in this assay (Q14416 19-872 limits assumed): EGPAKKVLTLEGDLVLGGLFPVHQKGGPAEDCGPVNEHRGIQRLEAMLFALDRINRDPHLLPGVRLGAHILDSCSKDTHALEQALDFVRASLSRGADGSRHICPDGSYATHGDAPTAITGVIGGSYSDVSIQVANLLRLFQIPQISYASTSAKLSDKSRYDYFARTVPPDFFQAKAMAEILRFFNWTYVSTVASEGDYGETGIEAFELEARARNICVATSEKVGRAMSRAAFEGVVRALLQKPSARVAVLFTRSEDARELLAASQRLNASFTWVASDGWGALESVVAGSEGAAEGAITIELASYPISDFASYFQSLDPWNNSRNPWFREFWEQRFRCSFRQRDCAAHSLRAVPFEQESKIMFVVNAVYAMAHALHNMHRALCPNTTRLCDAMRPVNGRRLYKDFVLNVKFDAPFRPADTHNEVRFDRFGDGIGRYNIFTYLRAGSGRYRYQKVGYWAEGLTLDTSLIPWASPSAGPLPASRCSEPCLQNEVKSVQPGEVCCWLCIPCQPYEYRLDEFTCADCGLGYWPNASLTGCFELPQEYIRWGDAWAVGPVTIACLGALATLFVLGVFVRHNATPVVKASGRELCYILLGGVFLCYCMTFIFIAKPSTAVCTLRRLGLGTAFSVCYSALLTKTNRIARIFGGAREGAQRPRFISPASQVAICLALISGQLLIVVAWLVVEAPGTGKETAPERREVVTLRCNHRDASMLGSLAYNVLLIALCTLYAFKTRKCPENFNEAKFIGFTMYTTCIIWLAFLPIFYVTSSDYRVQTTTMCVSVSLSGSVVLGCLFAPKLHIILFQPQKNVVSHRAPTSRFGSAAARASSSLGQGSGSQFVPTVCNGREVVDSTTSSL

[3] = target: T1, Metabotropic glutamate receptor 2; assay: Displacement of [3H]JNJ-46281222 from human metabotropic glutamate receptor 2 expressed in CHOK1 cell membranes assessed as dissociation rate constant measured every 30 sec for 120 mins by scintillation proximity assay; summary of the method: as §1
Target sequence in this assay (Q14416 19-872 limits assumed): as above

[4] = target: T1, Metabotropic glutamate receptor 2; assay: Displacement of [3H]-JNJ46281222 from human metabotropic glutamate receptor 2 expressed in CHOK1 cell membranes after 60 mins by microbeta counting analysis
Target sequence in this assay (Q14416 whole entry): as the sequence (Q14416 whole entry) above

[5] = target: T1, Metabotropic glutamate receptor 2; assay: Displacement of [3H]JNJ-46281222 from human metabotropic glutamate receptor 2 expressed in CHOK1 cell membranes assessed as residence time measured every 30 sec for 120 mins by scintillation proximity assay; summary of the method: as §1
Target sequence in this assay (Q14416 19-872 limits assumed): as the sequence (Q14416 19-872 limits assumed) above

[6] = target: T1, Metabotropic glutamate receptor 2; assay: Binding affinity to human metabotropic glutamate receptor 2 expressed in CHOK1 cell membranes by scintillation proximity assay
Target sequence in this assay (Q14416 whole entry): as the sequence (Q14416 whole entry) above

Compound | EC50 [1] | K [2] | K [3] | Ki [4] | TIME [5] | Kd [6]
Cc1ccc(Oc2ccc(-c3ccn4c(CC5CC5)nnc4c3C(F)(F)F)cc2Cl)c(C)n1 | 2.88 nM | 6.1 ×10⁶ /M/min | 0.044 min⁻¹ | 1.51 nM | 0.378 h | 7.3 nM
CCc1cc(Oc2ccc(-c3ccn4c(CC5CC5)nnc4c3Cl)cc2F)ccn1 | 100 nM | 3 ×10⁶ /M/min | 0.069 min⁻¹ | 18.6 nM | 0.24 h | 23.3 nM
Cc1ccc(Oc2ccc(-c3ccn4c(CC(F)(F)F)nnc4c3Cl)cc2F)c(C)n1 | 29.5 nM | 2.9 ×10⁷ /M/min | 0.096 min⁻¹ | 7.94 nM | 0.175 h | 3.3 nM
CCOCc1nnc2c(C(F)(F)F)c(-c3ccc(Oc4ccc(C)nc4C)c(F)c3)ccn12 | 29.5 nM | 3.6 ×10⁷ /M/min | 0.075 min⁻¹ | 11.7 nM | 0.223 h | 2.1 nM
O[C@H]1CC[C@@H](Nc2ccc(-c3ccn4c(CC5CC5)nnc4c3C(F)(F)F)cc2Cl)CC1 |  | 5.7 ×10⁶ /M/min | 0.058 min⁻¹ |  | 0.285 h | 
FC(F)(F)c1c(-c2ccc(CNC3CCOCC3)c(Cl)c2)ccn2c(CC3CC3)nnc12 | 631 nM | 1.7 ×10⁶ /M/min | 0.091 min⁻¹ | 61.7 nM | 0.183 h | 54 nM
O[C@H]1CC[C@H](Oc2ccc(-c3ccn4c(CC5CC5)nnc4c3C(F)(F)F)cc2Cl)CC1 | 25.1 nM | 1.2 ×10⁷ /M/min | 0.036 min⁻¹ | 1.91 nM | 0.468 h | 3 nM
CC(C)Nc1ccc(-c2ccn3c(CC4CC4)nnc3c2C(F)(F)F)cc1F | 93.3 nM | 4.6 ×10⁷ /M/min | 0.1 min⁻¹ | 8.91 nM | 0.167 h | 2.2 nM
Cc1cc(Oc2ccc(-c3ccn4c(CC5CC5)nnc4c3C(F)(F)F)cc2F)ccn1 | 56.2 nM | 9.8 ×10⁶ /M/min | 0.09 min⁻¹ | 7.08 nM | 0.185 h | 9.2 nM
Clc1cc(-c2ccn3c(CC4CC4)nnc3c2Cl)ccc1NC1CCOCC1 | 148 nM | 7 ×10⁶ /M/min | 0.136 min⁻¹ | 38.9 nM | 0.122 h | 19.5 nM
FC(F)(F)c1c(-c2ccc(NC3CC3)c(Cl)c2)ccn2c(CC3CC3)nnc12 | 7.76 nM | 7.7 ×10⁷ /M/min | 0.088 min⁻¹ | 2.24 nM | 0.188 h | 1.2 nM
Cc1ccc(Oc2ccc(-c3ccn4c(CC5CC5)nnc4c3C(C)C)cc2F)c(C)n1 | 28.2 nM | 6.5 ×10⁶ /M/min | 0.07 min⁻¹ | 25.1 nM | 0.237 h | 10.7 nM
Cc1ccc(Oc2ccc(-c3ccn4c(CC5CC5)nnc4c3C)cc2F)c(C)n1 | 77.6 nM | 8.6 ×10⁶ /M/min | 0.086 min⁻¹ | 21.9 nM | 0.193 h | 10 nM
O[C@H]1CC[C@@H](Oc2ccc(-c3ccn4c(CC(F)(F)F)nnc4c3Cl)cc2Cl)CC1 | 97.7 nM | 6.9 ×10⁶ /M/min | 0.056 min⁻¹ | 32.4 nM | 0.295 h | 8.1 nM
Cc1cc(Oc2ccc(-c3ccn4c(CC5CC5)nnc4c3C(F)(F)F)cc2F)cc(C)n1 | 64.6 nM | 8.3 ×10⁶ /M/min | 0.095 min⁻¹ | 10 nM | 0.175 h | 11.5 nM
COc1ccc(COc2ccc(-c3ccn4c(CC5CC5)nnc4c3C(F)(F)F)cc2)cn1 | 57.5 nM | 1.4 ×10⁷ /M/min | 0.125 min⁻¹ | 8.71 nM | 0.133 h | 8.7 nM
O[C@H]1CC[C@H](Nc2ccc(-c3ccn4c(CC5CC5)nnc4c3Cl)cc2Cl)CC1 | 33.1 nM | 6.7 ×10⁶ /M/min | 0.084 min⁻¹ | 3.02 nM | 0.197 h | 12.7 nM
COc1ccc(CNc2ccc(-c3ccn4c(CC5CC5)nnc4c3Cl)cc2)cn1 | 151 nM | 6.2 ×10⁶ /M/min | 0.097 min⁻¹ | 7.41 nM | 0.172 h | 15.6 nM

Compound | EC50 [1] | K [2] | K [3] | Ki [4] | TIME [5] | Kd [6]
COc1ccc(CNc2ccc(-c3ccn4c(CC5CC5)nnc4c3C(F)(F)F)cc2F)cn1 | 5.89 nM | 1.5 ×10⁷ /M/min | 0.044 min⁻¹ | 2.04 nM | 0.378 h | 2.9 nM
Fc1cc(-c2ccn3c(CC4CC4)nnc3c2Cl)ccc1Oc1ccnc(C2CC2)c1 | 87.1 nM | 1.7 ×10⁶ /M/min | 0.073 min⁻¹ | 53.7 nM | 0.228 h | 42.7 nM
Cc1ccc(Oc2ccc(-c3ccn4c(CC5CC5)nnc4c3C)cc2Cl)c(C)n1 | 17.4 nM | 5.5 ×10⁶ /M/min | 0.096 min⁻¹ | 14.8 nM | 0.175 h | 17.4 nM
CCOCc1nnc2c(Cl)c(-c3ccc(Oc4ccc(C)nc4C)c(F)c3)ccn12 | 74.1 nM | 3 ×10⁶ /M/min | 0.076 min⁻¹ | 6.46 nM | 0.22 h | 25.2 nM
O[C@H]1CC[C@H](Nc2ccc(-c3ccn4c(CC5CC5)nnc4c3C(F)(F)F)cc2Cl)CC1 |  | 1.1 ×10⁷ /M/min | 0.033 min⁻¹ |  | 0.513 h | 
Cc1ccc(Oc2ccc(-c3ccn4c(CC5CC5)nnc4c3Cl)cc2F)c(C)n1 | 40.7 nM | 6.3 ×10⁶ /M/min | 0.097 min⁻¹ | 1.95 nM | 0.172 h | 15.3 nM
CC(C)Nc1ccc(-c2ccn3c(CC4CC4)nnc3c2Cl)cc1F | 224 nM | 5 ×10⁶ /M/min | 0.101 min⁻¹ | 61.7 nM | 0.165 h | 20.3 nM
COc1ccc(CNc2ccc(-c3ccn4c(CC5CC5)nnc4c3C(F)(F)F)cc2)cn1 | 15.1 nM | 3.4 ×10⁷ /M/min | 0.069 min⁻¹ | 3.16 nM | 0.243 h | 2 nM
Clc1cc(-c2ccn3c(CC4CC4)nnc3c2Cl)ccc1NC1CC1 | 29.5 nM | 1.4 ×10⁷ /M/min | 0.084 min⁻¹ | 6.76 nM | 0.198 h | 6.1 nM
Clc1cc(-c2ccn3c(CC4CC4)nnc3c2Cl)ccc1OC1CCOCC1 | 224 nM | 3.3 ×10⁶ /M/min | 0.092 min⁻¹ | 22.9 nM | 0.182 h | 28.1 nM
Cc1c(OCc2cccc(-c3ccc(C(=O)O)cc3)c2)cc2c(c1C)C(=O)C(C1CCCC1)C2 (stereo not drawn) |  | 4.6 ×10⁶ /M/min | 0.086 min⁻¹ |  | 0.193 h | 
COc1ccc(COc2ccc(-c3ccn4c(CC5CC5)nnc4c3C(F)(F)F)cc2F)cn1 | 40.7 nM | 1.1 ×10⁷ /M/min | 0.173 min⁻¹ | 11.7 nM | 0.0967 h | 16 nM
Fc1cc(-c2ccn3c(CC4CC4)nnc3c2C(F)(F)F)ccc1NC1CC1 | 30.2 nM | 7.7 ×10⁷ /M/min | 0.086 min⁻¹ | 3.63 nM | 0.198 h | 1.1 nM
Cc1cc(-c2nc(CN3CCNCC3)no2)cc2c1C(=O)N(Cc1ccc(OC(F)(F)F)cc1)C2 |  | 2.1 ×10⁵ /M/min | 0.128 min⁻¹ |  | 0.13 h | 
CC(C)Nc1ccc(-c2ccn3c(CC4CC4)nnc3c2C(F)(F)F)cc1Cl | 17.4 nM | 3.6 ×10⁷ /M/min | 0.121 min⁻¹ | 3.89 nM | 0.137 h | 3.4 nM
O[C@H]1CC[C@H](Oc2ccc(-c3ccn4c(CC(F)(F)F)nnc4c3Cl)cc2Cl)CC1 | 158 nM | 8.3 ×10⁶ /M/min | 0.137 min⁻¹ | 11.5 nM | 0.122 h | 16.6 nM
Cc1cc(Oc2ccc(-c3ccn4c(CC5CC5)nnc4c3Cl)cc2F)ccn1 | 251 nM | 2.6 ×10⁶ /M/min | 0.096 min⁻¹ | 63.1 nM | 0.173 h | 37.6 nM
